Results of several laboratories.
Target: Myotonin-protein kinase (DMPK, Homo sapiens, UniProt Q09013)
Sequence (Q09013 1-629, as in one of the studies): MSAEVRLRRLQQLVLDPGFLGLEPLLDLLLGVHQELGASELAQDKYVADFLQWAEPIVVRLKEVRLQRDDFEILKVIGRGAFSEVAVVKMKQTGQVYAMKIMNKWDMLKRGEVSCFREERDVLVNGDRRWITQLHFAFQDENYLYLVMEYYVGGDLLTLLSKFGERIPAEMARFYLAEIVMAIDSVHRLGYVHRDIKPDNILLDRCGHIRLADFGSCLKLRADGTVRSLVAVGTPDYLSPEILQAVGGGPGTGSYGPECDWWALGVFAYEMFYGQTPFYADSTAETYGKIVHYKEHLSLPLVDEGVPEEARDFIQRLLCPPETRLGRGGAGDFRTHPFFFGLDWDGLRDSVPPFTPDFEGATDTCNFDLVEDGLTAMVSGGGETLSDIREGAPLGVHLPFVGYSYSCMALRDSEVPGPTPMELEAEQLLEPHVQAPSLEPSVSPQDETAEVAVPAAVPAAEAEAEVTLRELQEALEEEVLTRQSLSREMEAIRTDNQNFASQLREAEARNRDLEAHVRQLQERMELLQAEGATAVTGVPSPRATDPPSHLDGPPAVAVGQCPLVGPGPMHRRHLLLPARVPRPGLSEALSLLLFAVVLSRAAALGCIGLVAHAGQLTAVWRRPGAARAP

SMILES | effect on | mode | method | concentration | measurement | value
CCCS(=O)(=O)Nc1ccc(F)c(C(=O)c2c[nH]c3ncc(-c4ccc(Cl)cc4)cc23)c1F | enzyme activity | inhibitor |  | 1 µM | inhibition | < 10%
Cc1cnc(NC2CCOCC2)nc1-n1cnc(C(=O)NC(CN)c2cc(F)cc(Cl)c2)c1 (stereo not shown) | enzyme activity | inhibitor | radiometric | 1 µM | remaining activity | 95%
CC(=O)N1CCC(c2ccc(C(=O)NC(=N)N)cc2C(F)(F)F)CC1 | cell-free assay |  | competition with immobilised ligand | 1 µM | remaining binding | 100%
CCN(CC)CCNC(=O)c1c(C)[nH]c(/C=C2\C(=O)Nc3ccc(F)cc32)c1C | enzyme activity | inhibitor |  | 10 µM | inhibition | -5%
Cn1c2c(c3ccccc31)C(C#N)C(C)(C)NC2=O (stereo not shown) | thermal stability |  | DSF | 10 µM | ΔTm | -0.3 °C
CN(C)c1ncnc(-c2ccc3nc(Nc4cc(CN5CCN(C(=O)CC(F)(F)F)CC5)ccn4)[nH]c3c2)c1Cl | cell-free assay |  | competition with immobilised ligand | 1 µM | remaining binding | 91%
N#CCCc1ccc2c(c1)-c1[nH]c3ccc([N+](=O)[O-])cc3c1CC(=O)N2 | cell-free assay |  |  | 0.5 µM | remaining signal | 89.8%
Cc1ccc(NC(=O)c2ccc(C)c(C(F)(F)F)c2)cc1C#Cc1nn(C2CCC(O)CC2)c2ncnc(N)c12 (stereo not shown) | cell-free assay |  |  | 10 µM | remaining signal | 91%
CC(C)CC(=O)N1CCc2nc(-c3ccc(Br)cc3)nc(N(C)Cc3ccccc3)c2C1 | cell-free assay |  | competition with immobilised ligand | 0.1 µM | remaining binding | 87%
CNC(=O)c1cc(Oc2ccc(NC(=O)Nc3ccc(Cl)c(C(F)(F)F)c3)cc2)ccn1 | enzyme activity | inhibitor |  | 10 µM | inhibition | -16%
CCN(CC)c1ccc(C2=NNC(=O)CC2C)cc1[N+](=O)[O-] (stereo not shown) | enzyme activity | inhibitor |  | 10 µM | remaining activity | 91%
CC1(C)NC(=O)c2[nH]c3c(Cl)c(Cl)ccc3c2C1C#N (stereo not shown) | thermal stability |  | DSF | 10 µM | ΔTm | 1 °C
C#Cc1cccc(Nc2ncnc3cc(OCCOC)c(OCCOC)cc23)c1 | cell-free assay |  |  | 0.5 µM | remaining signal | 96.9%
Cc1cc(NC(=O)c2cccc3cc(-c4cccc5[nH]nc(N)c45)ccc23)ccc1F | enzyme activity | inhibitor |  | 0.1 µM | activity vs control | 99%
O=C1NC(=O)c2cc(Nc3ccc(F)cc3)c(Nc3ccc(F)cc3)cc21 | cell-free assay |  |  | 0.5 µM | remaining signal | 108%
CC(C)(C)c1nc(-c2cccc(NS(=O)(=O)c3c(F)cccc3F)c2F)c(-c2ccnc(N)n2)s1 | enzyme activity | inhibitor | radiometric | 1 µM | remaining activity | 103%
Cc1ccc(Nc2nccc(N(C)c3ccc4c(C)n(C)nc4c3)n2)cc1S(N)(=O)=O | enzyme activity | inhibitor |  | 0.3 µM | inhibition | -15%
O=C(Nc1cnn(-c2csc(C(=O)NC3COC3)c2)c1)Nc1c(F)cccc1Cl | enzyme activity | inhibitor |  | 5 µM | remaining activity | 110%
Cc1nc(C2CCN(C(=O)c3ccc(OC(F)(F)F)cc3N)CC2)c2ncc(N3CCN(C)CC3)cc2n1 | cell-free assay |  | competition with immobilised ligand | 1 µM | remaining binding | 100%
COc1cc(Cl)c(C(=O)N[C@@H](CN[C@H]2CC[C@@H](N)CC2)Cc2ccc(C#N)cc2)cc1-c1ccc(CN[C@H](C)c2ccc(C)cc2)o1 | enzyme activity | inhibitor |  | 1 µM | remaining activity | 100%
CCC1(CC)NC(=O)c2c(c3ccc(Cl)c(Cl)c3n2C)C1C#N (stereo not shown) | thermal stability |  | DSF | 10 µM | ΔTm | 0.2 °C
C[C@H](c1ccnc(Nc2nc3ccc(-c4cc(N(C)C)ncn4)cc3[nH]2)c1)N1CCN(C(=O)CC(F)(F)F)CC1 | cell-free assay |  | competition with immobilised ligand | 0.1 µM | remaining binding | 100%
N#CC1c2c([nH]c3c(Cl)c(Cl)ccc23)C(=O)NC12CCCCC2 (racemic) | thermal stability |  | DSF | 10 µM | ΔTm | -0.6 °C
CN(C)C(=O)Cn1cc(-c2nc([C@@](C)(c3ccc(-c4cnc(N)nc4)cc3)C3CC3)no2)cn1 | cell-free assay |  | competition with immobilised ligand | 1 µM | remaining binding | 100%
Cn1c2c(c3ccc(Cl)c(Cl)c31)C(C#N)C(C)(C)NC2=O (stereo not shown) | thermal stability |  | DSF | 10 µM | ΔTm | 0.4 °C
c1ccc(N2CCN(Cc3nc4ccccc4[nH]3)CC2)nc1 | binding |  | competition with immobilised ligand | 1 µM | remaining binding | 100%
Cn1c2c(c3ccc(Cl)c(Cl)c31)C(C#N)C1(CCN(C(=O)OC(C)(C)C)CC1)NC2=O (racemic) | thermal stability |  | DSF | 10 µM | ΔTm | -0.5 °C
O=C(O)c1cc(-c2ccc(C3CCNCC3)cc2)c2ccc(-c3ccc(C(F)(F)F)cc3)cc2c1 | cell-free assay |  | competition with immobilised ligand | 1 µM | remaining binding | 100%
